# Source: ChEMBL document CHEMBL4706728, “Discovery of a Highly Selective and Potent TRPC3 Inhibitor with High Metabolic Stability and Low Toxicity” (ACS Med Chem Lett, 2021)
# The source made the active and inactive calls. The rule behind the calls is not given here.
# Assays:
# [1] = target: Transient receptor potential cation channel subfamily V member 4 (Rattus norvegicus) (UniProt Q9ERZ8); assay: Inhibition of rat TRPV4 expressed in HEK293 cells assessed as inhibition of GSK101-induced current at 10 uM by whole cell patch-clamp method; type: cell-based
# Method in brief: (§1)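 TRP channels overexpressed in HEK293 cells (hTRPA1, rTRPV1, rTRPV4, mouse TRPC6, hTRPC7, hTRPM8). Whole-cell patch clamp with Ca2+-free solutions to avoid desensitization. Channels fully activated with high concentrations of their agonists (AITC for TRPA1, capsaicin for TRPV1, GSK1016790A for TRPV4), then 10 μM test compound perfused with agonist. Result expressed as percentage of peak current blocked; mean ± SD.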
# [2] = target: ORAI1/STIM1 (Homo sapiens, UniProt Q96D31+Q13586); assay: Inhibition of STIM/Orai1 (unknown origin) expressed in HEK293 cells assessed as reduction in thapsigargin-induced Ca2+ influx at 10 uM in presence of Ca2+ by whole cell patch clamp method; type: cell-based; details: hek293, 10 µM
# [3] = Metabolic stability in human liver microsomes assessed as half life at […] measured up to 240 mins in presence of NADPH regeneration system by LC-MS analysis; type: ADME, Microsome
# [4] = tested on: Hippocampal neurone; assay: Neuroprotective activity in Sprague-Dawley rat primary hippocampal neurons assessed as reduction in Abeta-induced dendrites damage at 0.25 to 1 uM incubated for 16 hrs by MAP2 staining based assay; type: functional, tissue-based; details: dose 0.25-1 µM
# Method in brief: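 Primary hippocampal neurons from E17 rat embryos, used at 14 DIV. Treated for 16 h with naturally secreted Aβ-containing 7PA2 conditioned medium (CHO medium as control), alone or with test compound at several concentrations. Neurons then immunostained for MAP2 with DAPI, and dendritic length quantified.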
# [5] = Toxicity in NSG/ICR mouse assessed as survival at 200 mg/kg, ip administered once daily for 5 days; type: organism-based; details: in vivo, 200 mg/kg, 120 h, dose 200 mg/kg/day, time 5 day
# Method in brief: (§2)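 Mice (n = 5 per group) dosed at 200 mg/kg by intraperitoneal injection once daily for 5 consecutive days. Survival monitored. Body weight expressed as mean percent change ± SD relative to weight at the start of treatment (day 0), with 15% weight loss as the reference line.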
# [6] = target: Transient receptor potential cation channel subfamily V member 1 (Rattus norvegicus) (UniProt O35433); assay: Inhibition of rat TRPV1 expressed in HEK293 cells assessed as inhibition of capsaicin-induced current at 10 uM by whole cell patch-clamp method; type: cell-based; method in brief: as §1
# [7] = Binding affinity to human His8-MBP-TRPC3b I395V mutant expressed in baculovirus infected Sf9 cells incubated for 1 hr by LC-MS analysis
# Method in brief: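 Purified hTRPC3 protein incubated with compound for 1 h. Free compound removed by repeated size-exclusion chromatography. Methanol added to denature the protein and extract bound compound, which is detected by LC-MS against a prepared control. MS data collected from 2.5 min onward to keep buffer salts out.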
# [8] = Metabolic stability in rat liver microsomes assessed as half life at […] measured up to 240 mins in presence of NADPH regeneration system by LC-MS analysis; type: ADME, Microsome
# [9] = Metabolic stability in mouse liver microsomes assessed as half life at […] measured up to 240 mins in presence of NADPH regeneration system by LC-MS analysis; type: ADME, Microsome
# [10] = target: T1, Short transient receptor potential channel 3 (Homo sapiens, UniProt Q13507); assay: Inhibition of human TRPC3 expressed in HEK293 cells assessed as inhibition of GSK170-induced current in presence of 2 mM extracellular calcium by whole cell patch-clamp method; type: cell-based
# T1 sequence (Q13507 whole entry): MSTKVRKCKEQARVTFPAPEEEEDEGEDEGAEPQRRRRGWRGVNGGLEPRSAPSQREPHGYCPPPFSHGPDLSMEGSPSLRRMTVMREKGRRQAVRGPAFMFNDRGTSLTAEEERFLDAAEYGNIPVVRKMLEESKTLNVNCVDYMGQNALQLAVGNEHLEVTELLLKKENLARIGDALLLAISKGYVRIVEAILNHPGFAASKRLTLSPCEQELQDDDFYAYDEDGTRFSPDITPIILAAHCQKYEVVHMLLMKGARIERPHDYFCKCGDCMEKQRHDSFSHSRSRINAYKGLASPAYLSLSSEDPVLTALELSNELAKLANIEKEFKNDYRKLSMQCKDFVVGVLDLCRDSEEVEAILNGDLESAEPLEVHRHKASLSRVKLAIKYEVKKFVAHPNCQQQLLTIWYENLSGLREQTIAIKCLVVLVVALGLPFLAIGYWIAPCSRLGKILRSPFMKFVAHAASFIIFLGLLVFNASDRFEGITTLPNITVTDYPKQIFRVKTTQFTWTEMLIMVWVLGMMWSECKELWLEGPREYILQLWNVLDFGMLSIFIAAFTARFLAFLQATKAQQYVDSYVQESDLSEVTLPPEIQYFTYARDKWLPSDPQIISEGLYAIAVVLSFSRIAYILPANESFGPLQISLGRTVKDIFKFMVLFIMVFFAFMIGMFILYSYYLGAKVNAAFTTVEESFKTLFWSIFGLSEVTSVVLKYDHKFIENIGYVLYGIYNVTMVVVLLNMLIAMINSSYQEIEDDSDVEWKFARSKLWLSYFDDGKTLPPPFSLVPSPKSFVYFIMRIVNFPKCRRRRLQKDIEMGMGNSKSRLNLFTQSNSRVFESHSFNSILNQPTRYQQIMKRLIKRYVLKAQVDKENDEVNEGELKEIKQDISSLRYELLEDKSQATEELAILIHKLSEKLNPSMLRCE
# Method in brief: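 hTRPC3 in HEK293 cells, whole-cell patch clamp with 2 mM extracellular Ca2+. Currents elicited by 1 μM GSK1702934A and challenged with a range of inhibitor concentrations by perfusion. Each concentration tested on separate cells and normalized to the cell's maximum amplitude. Dose–response curve built from the data; mean ± SD.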
# [11] = target: T2, Short transient receptor potential channel 3 (Homo sapiens) (UniProt Q13507); assay: Inhibition of human TRPC3 expressed in HEK293 cells assessed as inhibition of GSK170-induced current at 10 uM in absence of extracellular calcium by whole cell patch-clamp method relative to control; type: cell-based
# T2 sequence (whole entry): T1 sequence (Q13507 whole entry)
# Method in brief: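 Human TRPC3 transiently expressed in HEK293 cells; whole-cell patch clamp with Ca2+-free solutions. Channel activated by GSK1702934A, then test compound at 10 μM perfused with the agonist. Inhibition expressed as percentage of the agonist-evoked current; mean ± SD, n cells per compound.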
# [12] = Toxicity in NSG/ICR mouse assessed as body weight loss at 200 mg/kg, ip administered once daily for 5 days; type: organism-based; details: in vivo, 120 h, dose 200 mg/kg/day, time 5 day; method in brief: as §2
# [13] = target: T2, Short transient receptor potential channel 3 (Homo sapiens); assay: Inhibition of human TRPC3 expressed in HEK293 cells assessed as inhibition of OAG-induced current at 0.001 to 10 uM by whole cell patch-clamp method; type: cell-based; details: dose 0.001-10 µM
# Method in brief: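 Whole-cell recordings of hTRPC3 expressed in HEK293 cells, channel activated by 1-oleoyl-2-acetyl-sn-glycerol (membrane-permeable diacylglycerol analogue) instead of GSK1702934A. Inhibitor at a range of concentrations co-perfused with agonist to build a dose–response profile.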
# Transient receptor potential cation channel subfamily V member 4 (Rattus norvegicus), sequence (Q9ERZ8 whole entry, the tested form may be a part): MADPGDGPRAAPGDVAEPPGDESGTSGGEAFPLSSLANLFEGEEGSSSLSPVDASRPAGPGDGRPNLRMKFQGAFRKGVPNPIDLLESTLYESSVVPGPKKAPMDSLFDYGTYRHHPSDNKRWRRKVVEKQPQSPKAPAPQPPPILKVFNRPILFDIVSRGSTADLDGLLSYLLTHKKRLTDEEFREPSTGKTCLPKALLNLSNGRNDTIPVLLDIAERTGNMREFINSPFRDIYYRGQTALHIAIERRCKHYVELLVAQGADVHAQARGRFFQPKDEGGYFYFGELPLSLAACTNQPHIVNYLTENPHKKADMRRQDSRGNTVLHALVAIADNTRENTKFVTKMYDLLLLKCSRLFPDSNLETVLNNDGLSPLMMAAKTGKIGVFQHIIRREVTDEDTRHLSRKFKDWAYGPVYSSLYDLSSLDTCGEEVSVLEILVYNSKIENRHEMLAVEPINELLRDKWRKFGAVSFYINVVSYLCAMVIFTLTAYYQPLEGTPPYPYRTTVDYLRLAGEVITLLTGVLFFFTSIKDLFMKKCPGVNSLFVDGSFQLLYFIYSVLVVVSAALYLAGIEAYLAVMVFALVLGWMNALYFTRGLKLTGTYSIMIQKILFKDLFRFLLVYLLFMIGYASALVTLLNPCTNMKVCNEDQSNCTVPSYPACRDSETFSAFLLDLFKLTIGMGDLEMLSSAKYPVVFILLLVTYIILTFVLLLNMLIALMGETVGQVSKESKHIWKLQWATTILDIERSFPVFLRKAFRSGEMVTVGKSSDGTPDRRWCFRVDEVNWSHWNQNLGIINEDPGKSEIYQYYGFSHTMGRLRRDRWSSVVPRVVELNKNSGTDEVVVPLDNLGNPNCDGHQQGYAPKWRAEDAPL
# Transient receptor potential cation channel subfamily V member 1 (Rattus norvegicus), sequence (O35433 whole entry): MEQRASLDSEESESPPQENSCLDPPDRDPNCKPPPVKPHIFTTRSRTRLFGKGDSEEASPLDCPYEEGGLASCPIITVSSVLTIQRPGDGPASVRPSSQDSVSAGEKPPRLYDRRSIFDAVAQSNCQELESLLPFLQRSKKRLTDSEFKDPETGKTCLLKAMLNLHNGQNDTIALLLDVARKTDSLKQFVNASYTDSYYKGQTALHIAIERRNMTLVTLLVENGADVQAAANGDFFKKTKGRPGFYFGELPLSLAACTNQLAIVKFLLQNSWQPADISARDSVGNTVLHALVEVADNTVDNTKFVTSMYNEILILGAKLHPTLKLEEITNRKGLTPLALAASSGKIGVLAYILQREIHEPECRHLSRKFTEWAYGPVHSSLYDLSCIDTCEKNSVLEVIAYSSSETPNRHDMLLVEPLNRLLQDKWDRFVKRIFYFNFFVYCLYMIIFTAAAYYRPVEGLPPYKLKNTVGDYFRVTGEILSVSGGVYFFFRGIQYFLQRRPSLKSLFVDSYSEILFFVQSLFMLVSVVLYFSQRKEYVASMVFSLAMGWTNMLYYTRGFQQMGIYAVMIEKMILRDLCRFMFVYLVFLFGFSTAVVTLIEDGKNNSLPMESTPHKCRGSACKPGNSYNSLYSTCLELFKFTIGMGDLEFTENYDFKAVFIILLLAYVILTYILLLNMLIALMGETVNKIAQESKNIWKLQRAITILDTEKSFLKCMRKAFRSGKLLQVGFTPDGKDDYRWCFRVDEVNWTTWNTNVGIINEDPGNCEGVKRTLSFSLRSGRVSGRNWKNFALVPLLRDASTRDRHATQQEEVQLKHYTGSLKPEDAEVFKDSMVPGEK
# ORAI1/STIM1, sequence (Q96D31 whole entry): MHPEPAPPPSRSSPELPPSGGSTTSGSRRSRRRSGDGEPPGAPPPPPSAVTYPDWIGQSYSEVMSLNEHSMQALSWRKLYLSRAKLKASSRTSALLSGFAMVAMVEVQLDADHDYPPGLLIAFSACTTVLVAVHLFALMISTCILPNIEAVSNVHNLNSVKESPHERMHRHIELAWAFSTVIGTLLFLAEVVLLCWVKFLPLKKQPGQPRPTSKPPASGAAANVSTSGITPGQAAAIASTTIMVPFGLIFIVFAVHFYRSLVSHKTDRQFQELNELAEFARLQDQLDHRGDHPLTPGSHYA
# ORAI1/STIM1, sequence (Q13586 whole entry): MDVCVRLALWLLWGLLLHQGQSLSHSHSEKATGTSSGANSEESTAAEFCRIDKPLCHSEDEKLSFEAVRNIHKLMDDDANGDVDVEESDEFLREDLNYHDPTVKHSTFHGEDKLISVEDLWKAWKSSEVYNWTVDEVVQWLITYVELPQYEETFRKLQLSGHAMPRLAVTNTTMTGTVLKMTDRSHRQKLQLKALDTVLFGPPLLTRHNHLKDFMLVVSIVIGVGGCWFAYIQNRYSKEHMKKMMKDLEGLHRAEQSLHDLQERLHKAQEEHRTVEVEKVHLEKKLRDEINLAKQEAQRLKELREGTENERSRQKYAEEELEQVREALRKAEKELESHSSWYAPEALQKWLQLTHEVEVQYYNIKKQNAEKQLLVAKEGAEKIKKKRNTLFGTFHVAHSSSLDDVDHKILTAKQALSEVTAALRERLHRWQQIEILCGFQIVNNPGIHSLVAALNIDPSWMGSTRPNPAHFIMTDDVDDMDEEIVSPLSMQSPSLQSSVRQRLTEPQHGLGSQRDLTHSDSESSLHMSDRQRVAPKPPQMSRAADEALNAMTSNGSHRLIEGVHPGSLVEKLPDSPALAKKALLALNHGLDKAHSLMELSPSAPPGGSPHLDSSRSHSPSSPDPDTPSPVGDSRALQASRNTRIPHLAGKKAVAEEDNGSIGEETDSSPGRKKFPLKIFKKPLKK
compound,measurement,setting,value
CCNC(=O)c1cnn(-c2ccc(-n3ccc(Cl)c(Cl)c3=O)cc2)c1C(F)(F)F,inhibition,[1],inactive
same,inhibition (INH),[2],Active
same,half-life,[3],> 4 h
same,Activity,[4],Active
same,Activity,[5],Non-Toxic
same,inhibition,[6],inactive
same,Activity,[7],Active
same,half-life,[8],> 4 h
same,half-life,[9],> 4 h
same,IC50,[10],430 nM
same,inhibition,[11],89%
same,Activity,[12],Non-Toxic
same,inhibition,[13],Active
